{"source": "paper PMC8212709", "about": "(Clinical and Translational Science, 2021)", "key": {"[1]": {"assay": "Plasma pharmacokinetics of TAK‐020", "format": "in vivo, human (healthy subjects)", "conditions": "for half-life / Tmax: human, plasma", "in_short": "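In the MRD part, healthy subjects took oral test compound q.d. (3.75–60 mg) or placebo, with sampling on days 1 and 9. Plasma levels were measured by validated HPLC-MS/MS (LLOQ 0.10 ng/mL). Noncompartmental parameters used actual sampling times, with geometric mean and %CV for Cmax and AUC. Accumulation ratios were based on Cmax and AUC24, plus the LS-mean ratio AUC24 (day 9):AUC∞ (day 1).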"}, "[2]": {"test_system": "FcεRI‐mediated activation of basophils", "assay": "Basophil activation test", "format": "in vivo, human"}, "[3]": {"test_system": "rat collagen‐induced arthritis model", "conditions": "nonclinical, no reference given; cited from earlier work"}, "[4]": {"conditions": "rats, nonclinical, no reference given, cited from earlier work"}, "[5]": {"conditions": "nonclinical studies, oral solution; no reference given; cited from earlier work"}}}
{"compound": "C=CC(=O)N1CC[C@H](Oc2nc(-c3n[nH]c(=O)[nH]3)cc3ccccc23)C1", "note": "[TAK‐020]", "values": [{"measurement": "least‐squares means ratio of AUC24 (day 9):AUC∞ (day 1)", "setting": "[1]; MRD", "result": "near unity"}, {"measurement": "accumulation ratio based on AUC24 (Rac(AUC24)), geometric mean", "setting": "[1]; MRD 3.75 to 60 mg q.d.", "result": "near unity"}, {"measurement": "accumulation ratio based on Cmax (Rac(Cmax)), geometric mean", "setting": "[1]; MRD 3.75 to 60 mg q.d.", "result": "near unity"}, {"measurement": "steady‐state systemic exposure (mean dose‐normalized Cmax and AUC24) vs dose", "setting": "[1]; MRD, days 1 and 9", "result": "dose‐proportional manner up to 60 mg"}, {"measurement": "half-life", "setting": "[1]; oral, 3.75 mg, mean t1/2z, MRD, 3.75‐mg dose, day 1", "result": 2.59, "unit": "h"}, {"measurement": "half-life", "setting": "[1]; oral, 3.75 mg, mean t1/2z, MRD, 3.75‐mg dose, day 9 after q.d. dosing", "result": 2.15, "unit": "h"}, {"measurement": "half-life", "setting": "[1]; oral, 60 mg, mean t1/2z, MRD, 60‐mg dose, day 1", "result": 6.3, "unit": "h"}, {"measurement": "half-life", "setting": "[1]; oral, 60 mg, mean t1/2z, MRD, 60‐mg dose, day 9 after q.d. dosing", "result": 5.46, "unit": "h"}, {"measurement": "half-life", "setting": "[1]; oral, half‐life, doses ≥ 2.5 mg (abstract)", "result": "3 to 9", "unit": "h"}, {"measurement": "half-life", "setting": "[1]; oral, mean half‐life in plasma, q.d. dosing", "result": "2 to 6", "unit": "h"}, {"measurement": "Tmax", "setting": "[1]; oral, median Tmax, MRD 3.75 to 60 mg, after a single dose on day 1", "result": "0.5 to 0.75", "unit": "h"}, {"measurement": "Tmax", "setting": "[1]; oral, median Tmax, MRD 3.75 to 60 mg, day 9 after q.d. dosing", "result": "0.75 to 1", "unit": "h"}, {"measurement": "Tmax", "setting": "[1]; po, median time to maximum plasma concentration (Tmax), single and multiple doses (abstract)", "result": "0.75 to 1", "unit": "h"}, {"measurement": "reduction from baseline in the %CD63‐positive basophils", "setting": "[2]; MRD, day 9 after q.d. administration, doses ≥3.75 mg (3.75 to 60 mg)", "result": "> 80", "unit": "%"}, {"measurement": "reduction in the %CD63‐positive basophils sustained throughout the entire dosing interval (predose to 24 hours postdose)", "setting": "[2]; MRD, ≥ 45‐mg doses, after multiple dosing for 9 days", "result": "≥ 80", "unit": "%"}, {"measurement": "reduction in the %CD63‐positive basophils", "setting": "[2]; SRD, 0.1‐mg and 0.5‐mg dose groups", "result": "essentially no reduction"}, {"measurement": "time to return to baseline basophil activity postdose", "setting": "[2]; SRD, single doses ≥ 4.4 mg", "result": "36 to 72", "unit": "h"}, {"measurement": "reduction from baseline of FcεRI‐mediated activation of basophils (%CD63‐positive basophils)", "setting": "[2]; SRD, single doses ≥ 4.4 mg (4.4–105 mg)", "result": "> 80", "unit": "%"}, {"measurement": "median effective dose", "setting": "[3]", "result": 0.31, "unit": "mg/kg per day"}, {"measurement": "terminal disposition phase elimination half‐life (t1/2z)", "setting": "[4]; after oral administration", "result": "4.4 to 7.3", "unit": "h"}, {"measurement": "oral bioavailability", "setting": "[4]", "result": 13.2, "unit": "%"}, {"measurement": "time of peak plasma concentrations postdose", "setting": "[5]", "result": "≤ 2", "unit": "h"}]}
